STAT3 inh-1 – STAT3 signaling inhibition | U3A cells, IL-6 STAT3-luciferase reporter, luminescence; host cell line lacks STAT1 | inhibition, % at 5.5 µM | 190,000 compounds, 0.89% hits;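 active = inhibition above the mean inhibition across all screened compounds plus 3 SD, cut at about 44% in these data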
NF-kB expr up – NF-kB expression increase, human neuronal cells; fold change at 12.5 µM; NF-kB reporter expression; hits give high values; 190,000 compounds, 1.6% hits; in the data active = fold change above about 3.3
STAT1 act – STAT1 signaling activation. 200,000 compounds, 2.6% hits. activation (% of control), % at 5.5 µM. AID 932. NIH 3T3 STAT1-luciferase reporter, IFN-gamma, luminescence; 100% = IFN-gamma alone, no compound;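 active = activation above the screen-wide mean activation plus 3 SD, cut at about 130% in these data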
STAT3 activator – activators of IL-6 induced STAT3 signaling. 190,000 compounds, 0.91% hits. AID 871. U3A cells, IL-6 STAT3-luciferase reporter, luminescence; 100% = signal with IL-6 EC80 alone. activation (% of control), % at 5.6 µM;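 active = activation above the screen-wide mean of compound activation plus 3 SD, cut at about 130% in these data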
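Material: STAT3-luciferase reporter U3A cells; Probe or stimulus: IL-6 (33 ng/mL); Incubation: compound pre-incubation 1 h before IL-6, then 6 h stimulation at 37 °C; Technique: luminescence from STAT3-driven luciferase reporter; Evaluation: % activation versus median of IL-6-stimulated wells; Controls: IL-6-only high control.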
APP 5'UTR act – activates APP 5'UTR luciferase reporter; SH-SY5Y APP 5'UTR luciferase reporter, luminescence; zero percent = DMSO vehicle wells; activation, % at 2 µM; 190,000 compounds, 1% hits; AID 1276;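 active = activation above a set limit, based on mean plus 3 SD of controls, cut at about 140% in these data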
STAT1 inh – STAT1 signaling inhibition; NIH 3T3 STAT1-luciferase reporter, IFN-gamma, luminescence; inhibition, % at 5.5 µM; 200,000 compounds, 0.35% hits;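 active = inhibition above a set limit, the mean inhibition across all tested compounds plus 3 SD, cut at about 34% in these data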
STAT3 inh-2 – STAT3 inhibition, confirmation assay; shares compounds with STAT3 inh-1; U3A cells, IL-6 STAT3 luciferase reporter, luminescence; cell line lacks STAT1; inhibition, % at 5.7 µM; 1,200 compounds, 45% hits;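 active = inhibition above the hit cutoff computed for the primary STAT3 screen, cut at about 44% in these data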
NFkB inh 2 – NF-kappaB inhibition in STAT3 inhibitor counter-screen; inhibition, % at 5.7 µM; 1,200 compounds, 36% hits; shares compounds with STAT3 inh-1; HEK293T NF-kB luciferase reporter, TNF-alpha induced; AID 1308;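 active = inhibition above the mean of solvent-only control wells plus 3 SD, cutoff set per campaign, cut at about 13% in these data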
STAT1 inh STAT3c – counter-screen for STAT3 inhibitors: STAT1 inhibition | NIH 3T3 STAT1-luciferase reporter, IFN-gamma induced, luminescence | inhibition, % at 5.7 µM | shares compounds with STAT3 inh-1 | AID 1317 | 1,200 compounds, 27% hits;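 active = inhibition above the mean plus 3 SD of solvent-only control wells, limit set per screening run, cut at about 16% in these data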
Numbers stand for hits; – = inactive; · = not tested or not shown. Hits are enriched below; roughly 4.9% of the tested compounds scored in any of these assays.

SMILES	STAT3 inh-1	NF-kB expr up	STAT1 act	STAT3 activator	APP 5'UTR act	STAT1 inh	STAT3 inh-2	NFkB inh 2	STAT1 inh STAT3c
CSc1ccc(CN2CCN(C(=O)c3ccc([N+](=O)[O-])cc3)CC2)cc1	55	·	–	–	–	–	59	–	–
C[n+]1c2n(c3ccccc31)N=C(c1cc(C(C)(C)C)c(O)c(C(C)(C)C)c1)CS2	79	–	–	–	–	–	79	37	–
CCOC(=O)c1c(NC(=O)C2CCCCC2C(=O)O)sc2c1CCCCC2 (centres undefined)	–	–	–	–	–	–	·	·	·
Cc1sc2ncnc(NC3CCN(Cc4ccccc4)CC3)c2c1C	45	–	–	–	–	–	62	16	25
CC(=O)N1CCN(c2ccccc2NC(=O)COc2ccc(Cl)cc2Cl)CC1	–	–	–	–	–	–	·	·	·
O=C1OCCC1Sc1nc2ccccc2s1 (centres undefined)	–	–	–	–	–	–	·	·	·
Cc1c(NC(=O)C(C)Sc2ncnc3ccccc23)c(=O)n(-c2ccccc2)n1C (centres undefined)	–	–	–	–	–	–	·	·	·
COC(=O)c1ccccc1NC(=O)CNc1cc(OC)c(OC)cc1C	51	–	–	–	–	–	65	18	26
CCCCCCCCCn1c2c(c(=N)c3c1CCC3)CCC2	82	–	–	–	–	–	85	59	30
CCNC(=S)NNC(=O)c1cc(-c2ccc(OC)cc2)nc2ccccc12	74	4.1	–	–	–	–	–	28	–
O=C(O)c1ccc(Nc2nc(-c3cc4ccccc4oc3=O)cs2)cc1O	–	–	–	–	–	–	·	·	·
COc1ccccc1OCCNc1cc(N2CCCCC2)ccc1[N+](=O)[O-]	–	–	–	–	–	–	·	·	·
CC1(C)CC2CC(C)(CN2S(=O)(=O)c2ccc(C(=O)Nc3ccc(Cl)c(S(=O)(=O)N4CCOCC4)c3)cc2)C1 (centres undefined)	45	–	–	–	–	–	50	22	–
CCCCn1c2c(c(=N)c3c1CCC3)CCC2	53	–	–	–	–	–	–	–	22
O=c1oc2ccccc2cc1-c1nc2c(s1)CCCC2	74	–	–	–	188	–	48	31	–
CC(C)(C)c1ccc(COc2ccsc2C(=O)O)cc1	–	–	–	–	–	–	·	·	·
COc1cccc(CNC(=O)CN2C(=O)CSc3ccc(S(=O)(=O)N4CCCC4)cc32)c1	–	–	–	–	–	–	·	·	·
Cc1c(C(=O)Nc2ccncc2)sc2nc(-c3ccccc3)cn12	–	–	–	–	–	–	·	·	·
c1ccc(-c2cnc(-c3ccccc3)nc2)cc1	54	9.4	–	–	–	–	–	–	–
Clc1ccc(N2CCOCC2)nn1	–	–	–	–	–	–	·	·	·
O=C(Nc1ccc2c(c1)OCCO2)c1ccccc1F	52.3	5.15	–	–	145.6	–	–	–	–
Cc1cc(C=C2C(=O)c3ccccc3C2=O)c(C)n1-c1ccccc1	75	–	–	–	–	–	–	–	–
O=C(CN1CCC(c2nc3ccccc3s2)CC1)NCc1cccs1	46	–	–	–	–	–	–	–	–
Cc1ccc(-c2cc(C(=O)N3CCCC3)no2)cc1	76	3.8	–	–	208	–	48	16	–
Cc1cc2oc(=O)cc(CN3CCC(C)CC3)c2cc1Cl	–	–	–	–	–	–	·	·	·
CC(=O)CSc1nc2cc3c(cc2cc1C#N)OCCO3	78	5.7	–	–	–	–	–	–	–
Cc1ccc(NCc2nnc(SC(C)C(=O)N/N=C/c3ccc(C)o3)n2-c2ccccc2)cc1 (centres undefined)	–	–	–	–	–	–	·	·	·
O=C(C1CCN(C2CCN(CC3CC=CCC3)CC2)CC1)N1CCOCC1 (centres undefined)	–	–	–	–	–	–	·	·	·

Screening results (PubChem)
